# GRK2 inh: human GRK2 inhibition via aptamer displacement. P25098. bead flow cytometry, FAM-aptamer displacement from GRK2. inhibition of aptamer binding, % at 10 µM. 330,000 compounds, 0.59% hits;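 active = inhibition of aptamer binding above 40%, roughly 3 SD of noise, on plates passing a quality check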;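 also: median bead fluorescence of bound FAM aptamer so fluorescent compounds give negative values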
# Target sequence (P25098 whole entry, looked up): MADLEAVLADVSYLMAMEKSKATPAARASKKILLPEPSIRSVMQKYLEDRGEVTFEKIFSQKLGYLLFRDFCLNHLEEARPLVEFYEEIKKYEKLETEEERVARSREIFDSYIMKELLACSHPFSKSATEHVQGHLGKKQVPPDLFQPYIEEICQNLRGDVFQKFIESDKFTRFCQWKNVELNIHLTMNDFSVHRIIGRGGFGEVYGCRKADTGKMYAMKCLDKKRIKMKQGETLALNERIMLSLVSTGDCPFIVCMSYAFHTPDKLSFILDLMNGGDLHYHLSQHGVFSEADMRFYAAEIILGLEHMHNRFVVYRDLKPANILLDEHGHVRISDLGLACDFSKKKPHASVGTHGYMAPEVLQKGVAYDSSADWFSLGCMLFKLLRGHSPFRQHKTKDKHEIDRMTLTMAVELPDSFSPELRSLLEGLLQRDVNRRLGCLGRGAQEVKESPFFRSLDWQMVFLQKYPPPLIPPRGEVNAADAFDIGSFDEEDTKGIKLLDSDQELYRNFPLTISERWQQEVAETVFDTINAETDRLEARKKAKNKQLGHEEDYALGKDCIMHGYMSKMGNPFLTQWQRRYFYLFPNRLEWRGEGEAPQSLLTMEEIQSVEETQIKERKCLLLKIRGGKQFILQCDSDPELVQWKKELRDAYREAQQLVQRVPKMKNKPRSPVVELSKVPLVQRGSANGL
# HCV NS3 hel inh: inhibitors of Hepatitis C virus NS3 helicase; NS3 helicase DNA unwinding, Cy5 molecular beacon fluorescence; inhibition, % at 10.9 µM; 290,000 compounds, 0.56% hits;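 active = inhibition above the mean of all tested compounds plus 3 SD, set per campaign, cut at about 35% in these data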;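 also: 0% = DMSO wells and 100% = thioflavine S control wells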
#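 Measured by: Cy5 fluorescence, 0 and 60 min reads / Assay system: NS3 helicase fragment of HCV / Control set: low DMSO, high thioflavine S at 110 µM / Times: 1 h reaction at 25 °C, ATP-initiated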
# GPR7 antagonist: blocks human GPR7 receptor signaling; P48145; GPR7-expressing cells, fluorescence antagonist assay; inhibition, % at 4.4 µM; 290,000 compounds, 1.1% hits; AID 1861; in the data active = inhibition above about 16%, passing the limit was not always enough;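 also: cells stimulated with the agonist NPW; 0% = agonist with vehicle and 100% = vehicle without agonist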
# HCV core dimer: blocks dimerization of HCV core protein; TR-FRET GST/Flag-core106 dimerization, 1536-well; inhibition, % at 5 µM; 300,000 compounds, 0.33% hits; AID 1899;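 active = inhibition above the mean of all tested compounds plus 3 SD, set per screening campaign, cut at about 45% in these data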
#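 Assay system – GST-tagged and Flag-tagged HCV core protein residues 1-106 · Quantity – core106 proteins, GST 13.5 nM and Flag 17 nM · Benchmarks – unlabelled core106 and no-GST-core106 wells · Read-out basis – percent inhibition of core106 dimerization signal · Detection – time-resolved FRET, ex 340 nm, em 617 and 671 nm · Schedule – 4 h at 22.5 °C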
# DNA FID counter: fluorescent intercalator displacement, NS3 helicase counter-screen | DNA fluorescent intercalator displacement, fluorescence | inhibition, % at 7.9 µM | 290,000 compounds, 0.17% hits; in the data active = inhibition above about 37%;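 also: 0% = vehicle and 100% = reference compound; higher means more ethidium bromide displaced from hairpin DNA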
# DAGLB inh: blocks human DAGLB lipase activity. HEK293T DAGLB membrane lysate, EnzChek fluorogenic substrate. Q8NCG7. inhibition, % at 5.17 µM. AID 504411. 340,000 compounds, 0.059% hits; in the data active = inhibition above about 34%;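 also: 0% = enzyme with vehicle and 100% = wells lacking enzyme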
# Active calls of the source: *; i = inactive; . = not tested or not shown. A selection: hits, their analogues and other compounds. The true share with any hit is near 2.2%.
SMILES,GRK2 inh,HCV NS3 hel inh,GPR7 antagonist,HCV core dimer,DNA FID counter,DAGLB inh
O=C(/C=C/c1ccco1)N1CCCC(c2ccccc2)C1 (stereo unspecified),3.0,28.4,-2.9,48.0*,-15.4,0.6
COc1ccc(-c2cc(C(=O)Nc3ccc(S(=O)(=O)Nc4onc(C)c4C)cc3)c3ccccc3n2)cc1OC,27.0,18.4,8.4,20.0,-11.3,4.3
COc1ccc(/C=C(\C#N)c2n[nH]c(Cn3cncn3)n2)cc1,0.0,6.9,20.3*,-4.7,-1.5,.
Cc1cc(NC(=O)CSc2nc(=O)n(CCCN(C)C)c3c2CCCC3)no1,0.0,.,.,0.2,.,2.9
Cc1ccccc1-c1nn(-c2ccc(F)cc2F)cc1CNCCCN(C)C,0.0,-49.8,1.3,-7.3,42.2*,-0.4
CN(C)CCCN(C(=O)c1ccc(Br)s1)c1nc2cc3c(cc2s1)OCCO3,0.0,.,.,1.5,.,2.6
COc1ccc(C2CC(c3ccccc3)=NN2c2ccc(/C=N/NC(=O)c3ccncc3)cc2)cc1 (stereo unspecified),4.0,3.6,-9.4,47.7*,-4.7,-1.8
O=C(OCC(=O)c1ccc(Cl)s1)c1cnccn1,4.0,20.4,-17.5,53.8*,-2.0,4.6
O=C(NCCc1ccccc1)c1ccc(S(=O)(=O)N2CCCCC2)cc1,.,.,.,.,.,-0.3
NC(=NCCCCCCN=C(N)/N=C(\N)Nc1ccc(Cl)cc1)/N=C(\N)Nc1ccc(Cl)cc1,0.0,-57.6,0.9,-15.9,59.3*,7.3
Cc1cc(Cl)ccc1NC(=O)NC1CCN(S(=O)(=O)c2ccc(F)cc2)CC1,3.0,-1.6,-5.0,-6.2,-8.0,-2.4
O=C(OCc1cc(Cl)ccc1OC(F)F)c1ccc([N+](=O)[O-])o1,3.0,-5.8,-5.0,12.8,-0.5,.
COc1cc(OC)cc(C(=O)NCC(=O)OCC(=O)N2CC(C)CC(C)C2)c1 (stereo unspecified),0.0,-20.1,-7.8,0.2,-31.7,0.6
Cc1c(C(=O)O)cccc1-c1ccc(/C=N/n2cnnc2)o1,25.0,6.0,-0.7,-8.7,-3.7,-2.4
CCCCCCN[C@H]1CCC2C3CC=C4C[C@@H](O)CC[C@]4(C)C3CC[C@@]21C (stereo partly specified),0.0,.,.,.,.,1.9
NS(=O)(=O)Cc1noc2ccccc12,3.0,1.5,-9.4,-0.3,-1.9,0.6
Cc1cc(C)c2c(=O)[nH]c(SCC(=O)N(C)C)nc2n1,1.0,-5.3,-7.3,-0.2,75.2*,-2.4
O=C(Cc1cccc2ccccc12)N/N=C/c1ccc(F)cc1,0.0,-12.5,19.8,-3.2,-9.3,-7.4
CC1=C(C)/C(=N\OS(=O)(=O)c2ccc(C)cc2)C=CC1=O,1.0,-0.6,60.5*,-15.2,-3.6,-1.0
O=[N+]([O-])c1ccc2nc(-c3ccc(Cl)cc3)[nH]c2c1,0.0,2.1,24.1*,3.0,16.9,-0.8
CC1=CCC(C(=O)O)C(C(=O)NC2CCCCC2)C1 (stereo unspecified),89.0*,-0.4,-13.7,-13.4,-7.5,0.1
Cc1cc(=O)oc2cc(NC(=O)C(CCCN=C(N)N)NC(=O)OCc3ccccc3)ccc12 (stereo unspecified),0.0,-49.1,8.8,.,41.3*,-0.6
O=C(COC(=O)c1c[nH]c2ccccc12)Nc1ccccc1,0.0,.,.,.,.,-1.8
COc1ccc(C(C(=O)NC2CCCC2)N(C(=O)c2snc(-c3ccc(F)cc3)c2N)c2ccc(OC)cc2)cc1 (stereo unspecified),0.0,-11.7,-13.1,48.3*,-4.7,-7.3
CCOC(=O)c1csc(NC(=O)CCS(=O)(=O)c2ccc(Cl)cc2)n1,.,.,.,.,.,1.9
SMILES,GRK2 inh,HCV NS3 hel inh,GPR7 antagonist,HCV core dimer,DNA FID counter,DAGLB inh
COc1ccc(-c2c[n+](CC(=O)OC3CC(C)CCC3C(C)C)c3n2CCC3)cc1 (stereo unspecified),0.0,-51.9,41.6*,-2.3,12.3,6.8
CCCNC(=O)c1cn(CC)c2cc(N3CCN(C)CC3)c(F)cc2c1=O,0.0,1.9,2.5,-4.0,16.3,-1.6
c1ccc(COc2ncnc3c2ncn3CCCNCc2cccs2)cc1,.,.,.,.,.,2.5
COC/C=C/C1=CC2=CC(=O)C(C)(O)C(=O)C2=CO1 (stereo unspecified),87.0*,.,.,57.6*,.,.
CCC(=O)N1c2ccc(S(=O)(=O)N3CCN(c4cc(C)ccc4C)CC3)cc2CC1C (stereo unspecified),3.0,-3.0,-7.7,13.1,-9.4,-4.5
CCCn1c(N)c(N(CCOC)C(=O)c2ccc([N+](=O)[O-])cc2Cl)c(=O)[nH]c1=O,5.0,-7.2,-1.3,-18.4,-1.6,0.0
O=C(NN(c1ccccc1)c1ccccc1)c1ccccc1F,1.0,-3.6,-1.4,3.4,-4.7,2.3
N#C/C(=C(/O)COC(=O)c1ccc2c(c1)OCCO2)c1nc2ccccc2[nH]1,0.0,-0.5,-12.0,58.4*,-3.0,3.5
O=C(CN1C(=O)NC2(CCCCCC2)C1=O)Nc1ccc(OC(F)(F)F)cc1,.,.,.,.,.,0.7
COc1ccc(OC)c(NC(=O)COC(=O)c2cc3c(s2)CCC3)c1,42.0*,21.4,3.6,77.4*,-11.6,-13.2
CN(C)CCCN(C(=O)c1ccc(S(=O)(=O)N2CCOCC2)cc1)c1nc2cc3c(cc2s1)OCO3,0.0,-13.6,15.8,-1.6,25.0,0.4
c1ccc(CSc2nnc3ccc(-c4ccco4)nn23)nc1,4.0,19.4,-12.4,-3.3,-5.2,-1.7
Cc1ccc2nc(-c3ccccn3)cc(C(=O)N3CCN(c4ncccn4)CC3)c2c1,0.0,-1.8,-4.7,7.8,-4.0,-1.7
CC1=CC(C)(C)N(S(=O)(=O)c2ccc(F)cc2)c2ccccc21,3.0,0.8,-2.7,-0.8,-9.6,-12.1
COc1ccccc1CCNC(=O)c1ccc2nc[nH]c2c1,2.0,0.1,-6.1,3.8,-12.0,5.0
O=C1C(Cl)=C(Nc2ccc3cn[nH]c3c2)C(=O)c2ccccc21,1.0,15.4,40.7*,-21.8,9.8,13.4
O=C(c1ccco1)[C@@H]1[C@@H]2C(=O)N(c3ccc(F)cc3)C(=O)[C@@H]2[C@H]2C=Cc3ccccc3N21,4.0,33.8,-6.2,24.3,-16.5,1.8
Cc1ccc2c(c1)c1c(n2CC(O)CNC(C)(C)C)CCCC1 (stereo unspecified),.,-38.1,21.4*,.,24.9,-2.2
Cc1nnc(SCC(=O)N2CCN(C(=O)c3ccco3)CC2)n1-c1ccccc1,1.0,1.0,1.8,0.3,-9.2,-0.7
COc1ccccc1C1(O)C(=O)Nc2ccccc21 (stereo unspecified),1.0,13.1,-3.7,0.5,1.2,-1.5
CCc1nn(CCCC(=O)NC2CCCCC2C)c(=O)c2cc3occc3n12 (stereo unspecified),.,.,.,.,.,-1.2
CC(NC(=O)CCC(=O)Nc1ccccc1O)c1ccccc1 (stereo unspecified),2.0,.,.,-10.0,.,.
COc1ccc(C2C(C#N)=C(N)SC(N)=C2C#N)cc1OC,2.0,0.7,-6.0,60.9*,-7.1,-5.7
COc1ccc(NC(=S)N(CCc2c(C)[nH]c3ccc(C)cc23)Cc2ccco2)cc1,5.0,-22.1,19.6*,7.3,-3.7,-5.4
CCOC(=O)c1c(NC(=O)CC)sc2c1CCN(Cc1ccccc1)C2,2.0,-14.3,2.6,-1.6,-4.4,-6.6
